Test results: ChEMBL document CHEMBL1138596, “Synthesis and biological evaluation of novel 4-(hetero) aryl-2-piperazino quinazolines as anti-leishmanial and anti-proliferative agents” (Bioorg Med Chem Lett, 2009)
Values after ≈ are worked out from the molar mass of the structure shown.

What was measured:
[1] = system: KB; experiment: Antiproliferative activity against human KB cells by MTT assay; format: functional, cell-based
In short: (§1)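 Twofold serial dilutions of compound up to a highest concentration of 50 µg/mL; viability read by MTT assay; panel of DU145 prostate, MCF-7 breast, KB oral epidermal, C33A cervical carcinoma lines and non-cancerous VERO cells.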

[2] = system: Vero; experiment: Antiproliferative activity against african green monkey Vero cells by MTT assay; format: cell-based; details: Chlorocebus sabaeus; in short: as §1
[3] = (§2) Selectivity index, ratio of CC50 for mouse J774A1 cells to IC50 for Leishmania donovani MHOM/IN/Dd8 amastigotes; format: functional, J774.A1
[4] = Cytotoxicity against mouse J774A1 cells; format: cell-based, J774.A1
In short: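 Mouse macrophage line J-774-A-1; cytotoxicity read by MTT assay.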

[5] = system: Leishmania donovani; experiment: Antileishmanial activity against Leishmania donovani MHOM/IN/Dd8 amastigotes infected in mouse J774A1 cells assessed as luciferase activity after 48 hrs; format: functional, organism-based; details: for IC50: MHOM/IN/Dd8, J774.A1, 48 h; for Activity: J774.A1
In short: (§3)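 L. donovani parasites transfected with firefly luciferase gene, maintained in medium 199 with 10% fetal calf serum, penicillin (50 U/ml) and streptomycin under G418 pressure; compounds tested at various concentrations against transgenic promastigotes and intracellular amastigotes; IC50 calculated by Probit analysis.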

[6] = system: DU-145; experiment: Antiproliferative activity against human DU145 cells by MTT assay; format: functional, cell-based; in short: as §1
[7] = system: Leishmania donovani; experiment: Antileishmanial activity against Leishmania donovani MHOM/IN/Dd8 promastigotes assessed as luciferase activity after 72 hrs; format: functional, organism-based; details: MHOM/IN/Dd8, 72 h; in short: as §3
[8] = system: MCF7; experiment: Antiproliferative activity against human MCF7 cells by MTT assay; format: functional, cell-based; in short: as §1
[9] = system: C-33-A; experiment: Antiproliferative activity against human C33A cells by MTT assay; format: functional, cell-based; in short: as §1
[10] = system: J774.A1; experiment: as §2; format: functional

Row | Molecule | IC50 [1] | IC50 [2] | Ratio CC50/IC50 [3] | CC50 [4] | IC50 [5] | IC50 [6] | IC50 [7] | IC50 [8] | IC50 [9] | Activity [5] | Ratio CC50/IC50 [10]
1 | COc1cc(OC)c(-c2nc(N3CCN(C)CC3)nc3ccccc23)c(OC)c1 | > 50 µg/mL | > 50 µg/mL | >8.03 | > 100 µg/mL | 12.4 µg/mL (≈ 31.6 µM) | > 50 µg/mL | 6.2 µg/mL (≈ 15.7 µM) | > 50 µg/mL | > 50 µg/mL | – | –
2 | c1ccc2c(-c3c[nH]c4ccccc34)nc(N3CCOCC3)nc2c1 | > 50 µg/mL | > 50 µg/mL | 1.99 | 50.1 µg/mL (≈ 152 µM) | 25.1 µg/mL (≈ 76.1 µM) | > 50 µg/mL | 1.8 µg/mL (≈ 5.45 µM) | > 50 µg/mL | > 50 µg/mL | – | –
3 | COc1ccc(-c2nc(N3CCN(C)CC3)nc3ccccc23)c(OC)c1 | > 50 µg/mL | > 50 µg/mL | 4.21 | 18 µg/mL (≈ 49.4 µM) | 4.28 µg/mL (≈ 11.7 µM) | > 50 µg/mL | 3.79 µg/mL (≈ 10.4 µM) | > 50 µg/mL | > 50 µg/mL | – | –
4 | c1ccc2c(-c3c[nH]c4ccccc34)nc(N3CCNCC3)nc2c1 | 4 µg/mL (≈ 12.1 µM) | 8.9 µg/mL (≈ 27 µM) | – | 3.11 µg/mL (≈ 9.44 µM) | – | 12.5 µg/mL (≈ 37.9 µM) | 0.56 µg/mL (≈ 1.7 µM) | 14.1 µg/mL (≈ 42.8 µM) | 8.2 µg/mL (≈ 24.9 µM) | Toxic | –
5 | CN1CCN(c2nc(-c3cn(C)c4ccccc34)c3ccccc3n2)CC1 | > 50 µg/mL | > 50 µg/mL | – | 1.03 µg/mL (≈ 2.88 µM) | – | > 50 µg/mL | 0.62 µg/mL (≈ 1.73 µM) | > 50 µg/mL | > 50 µg/mL | Toxic | –
6 | c1ccc2c(-c3c[nH]c4ccccc34)nc(N3CCCCC3)nc2c1 | > 50 µg/mL | > 50 µg/mL | – | – | – | > 50 µg/mL | > 10 µg/mL | > 50 µg/mL | > 50 µg/mL | – | –
7 | CN1CCN(c2nc(-c3c[nH]c4ccccc34)c3ccccc3n2)CC1 | 4.9 µg/mL (≈ 14.3 µM) | 22.3 µg/mL (≈ 64.9 µM) | 1.74 | 7.27 µg/mL (≈ 21.2 µM) | 4.17 µg/mL (≈ 12.1 µM) | 20.8 µg/mL (≈ 60.6 µM) | 0.68 µg/mL (≈ 1.98 µM) | 6 µg/mL (≈ 17.5 µM) | 11.5 µg/mL (≈ 33.5 µM) | – | –
8 | COc1cc(OC)c(-c2nc(N3CCNCC3)nc3ccccc23)c(OC)c1 | > 50 µg/mL | > 50 µg/mL | – | – | – | > 50 µg/mL | 0.25 µg/mL (≈ 0.657 µM) | > 50 µg/mL | > 50 µg/mL | Toxic | –
9 | N=C(N)c1ccc(OCCCCCOc2ccc(C(=N)N)cc2)cc1 [PENTAMIDINE] | – | – | 2.07 | – | – | – | – | – | – | – | –
10 | COc1ccc(-c2nc(N3CCNCC3)nc3ccccc23)c(OC)c1 | > 50 µg/mL | > 50 µg/mL | 0.78 | 3.98 µg/mL (≈ 11.4 µM) | 5.11 µg/mL (≈ 14.6 µM) | > 50 µg/mL | 0.624 µg/mL (≈ 1.78 µM) | > 50 µg/mL | > 50 µg/mL | – | –
11 | Cn1cc(-c2nc(N3CCNCC3)nc3ccccc23)c2ccccc21 | > 50 µg/mL | > 50 µg/mL | 1.28 | 16 µg/mL (≈ 46.6 µM) | 12.5 µg/mL (≈ 36.4 µM) | > 50 µg/mL | 0.28 µg/mL (≈ 0.815 µM) | > 50 µg/mL | > 50 µg/mL | – | –
12 | Sodium stilbogluconate | – | – | – | – | – | – | – | – | – | – | 6.38
13 | Fc1ccc(N2CCN(c3nc(-c4c[nH]c5ccccc45)c4ccccc4n3)CC2)cc1 | > 50 µg/mL | > 50 µg/mL | 1.9 | 23.4 µg/mL (≈ 55.3 µM) | 12.3 µg/mL (≈ 29.1 µM) | > 50 µg/mL | 1.72 µg/mL (≈ 4.06 µM) | > 50 µg/mL | > 50 µg/mL | – | –
